The term IC50 denotes the point on the concentration scale where inhibition reaches its midpoint.

One assay relates to MCF7. Kind of assay: Antiproliferative activity against human MCF7 cells assessed as growth inhibition after 72 hrs by MTT assay. It counts as functional, cell-based. As to conditions: MCF7, 72 h. The gist of the method: (§1)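 MTT proliferation assay on human K562 leukaemia, MCF-7 breast adenocarcinoma, Bel-7402 hepatocellular carcinoma and MGC-803 gastric cancer cells. Drug exposure 72 h. IC50 is the concentration inhibiting 50% of cell growth. Means ± SD, n = 3.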
(In general: Tetrazolium assays rely on reduction of a dye to a coloured formazan, in cell work by metabolically active cells.)

The next assay deals with K562. Kind of assay: Antiproliferative activity against human K562 cells assessed as growth inhibition after 72 hrs by MTT assay. It counts as functional, cell-based. As to conditions: K562, 72 h. The gist of the method: as §1
The test system of a further assay is MGC-803. Kind of assay: Antiproliferative activity against human MGC803 cells assessed as growth inhibition after 72 hrs by MTT assay. It counts as functional, cell-based. As to conditions: MGC-803, 72 h. The gist of the method:
as §1

Assay [1] in a line: Antiproliferative activity against human Bel7402 cells assessed as growth inhibition after 72 hrs by MTT assay. It counts as functional, cell-based. As to conditions: Bel-7402, 72 h. The essentials: as §1
Assay [2] can be described thus: Anticancer activity against human Bel7402 cells assessed as growth inhibition by MTT assay. It counts as functional, cell-based. As to conditions: Bel-7402. The gist of the method: (§2)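 Toxicity compared on human normal liver L-02 cells and human liver cancer Bel-7402 cells run side by side. Survival curves by MTT after 72 h treatment. IC50 is the concentration inhibiting 50% of cell growth.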

Another assay has as its system NCI-H460. The assay can be described thus: Anticancer activity against human NCI-H460 cells by MTT assay. It counts as functional, cell-based. The gist of the method:
(§3)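 MTT cytotoxicity run on paired parental and transporter-overexpressing lines: SW620 vs ABCB1-overexpressing SW620/AD300, and NCI-H460 vs ABCG2-overexpressing NCI-H460/MX20. IC50 is the concentration inhibiting 50% of cell growth. Concentrations tested up to 100 μM.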

The nature of assay [3]: Anticancer activity against ABCB1-overexpressing human SW620/AD300 cells by MTT assay. It counts as functional, cell-based. As to conditions: SW-620. The essentials:
as §3

Assay [4] can be described thus: Anticancer activity against ABCG2-overexpressing human NCI-H460/MX20 cells by MTT assay. It counts as functional, cell-based. The gist of the method: as §3
In the next assay the test system is SW-620. The assay can be described thus: Anticancer activity against human SW620 cells by MTT assay. It counts as functional, cell-based. The essentials: as §3
The test system of the next assay is Bel-7402. The assay can be described thus: Selectivity index, ratio of IC50 for human L02 cells to ratio of IC50 for human Bel-7402 cells. It counts as functional. The essentials: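 Selectivity index is IC50 on normal L-02 liver cells divided by IC50 on Bel-7402 tumour cells. Both IC50 values come from MTT survival curves after 72 h exposure.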
The nature of assay [5]: Cytotoxicity against human L02 cells by MTT assay. It counts as cell-based. The essentials:
as §2

As for `C=C1C(=O)[C@]23[C@H](OC(=O)[C@H](Cc4ccc(N(CCCl)CCCl)cc4)NC(=O)OC(C)(C)C)[C@H]1CC[C@H]2[C@@]12CO[C@@]3(O)[C@@H](O)[C@@H]1C(C)(C)CC[C@@H]2O`, the IC50 in the assay on MCF7 was found to be 3.22 µM; in the assay on K562, 1.41 µM; with MGC-803 it was 6.72 µM; in assay [1], 2.36 µM.
Regarding `C=C1C(=O)[C@]23[C@H](OC(=O)CCCc4ccc(N(CCCl)CCCl)cc4)[C@H]1CC[C@H]2[C@@]12CO[C@@]3(O)[C@@H](O)[C@@H]1C(C)(C)CC[C@@H]2O`, the IC50 was found to be 1.32 µM in the assay on MCF7; 1.43 µM in [2]; 2.28 µM in the assay on K562; 4.81 µM with NCI-H460; 2.28 µM in [3]; 7.26 µM in assay [4]. Besides, the IC50 with MGC-803 was determined as 2.02 µM; with SW-620, 2.7 µM; in [5], 9.62 µM; in assay [1], 1.43 µM. The “Ratio IC50” value in the assay on Bel-7402 is 6.73.
Take `C=C1C(=O)[C@]23[C@H](OC(=O)c4ccc(N(CCCl)CCCl)cc4)[C@H]1CC[C@H]2[C@@]12CO[C@@]3(O)[C@@H](O)[C@@H]1C(C)(C)CC[C@@H]2OC(C)=O`: the IC50 in the assay on MCF7 turned out to be 0.91 µM; in the assay with K562 it was 1.35 µM; in the assay with MGC-803, 3.76 µM; in assay [1], 2.41 µM.
For `C=C1C(=O)[C@]23[C@H](OC(=O)CCCc4ccc(N(CCCl)CCCl)cc4)[C@H]1CC[C@H]2[C@@]12CO[C@@]3(O)[C@@H](O)[C@@H]1C(C)(C)CC[C@@H]2OC(C)=O`, the IC50 was 0.79 µM with MCF7, 1.1 µM in the assay with K562, 2.25 µM with MGC-803 and 1.37 µM in assay [1].
Turning to `C=C1C(=O)[C@]23[C@H](O)[C@H]1CC[C@H]2[C@@]12CO[C@]3(O)[C@@H](O)[C@@H]1C(C)(C)CC[C@@H]2O` [ORIDONIN], the IC50 turned out to be 7.48 µM in [2]; 17.1 µM in the assay with NCI-H460; 4.67 µM in assay [3]; 21.7 µM in [4]; 6.26 µM in the assay on SW-620; 17.8 µM in [5]. Further, the “Ratio IC50” value with Bel-7402 worked out at 2.38.
Turning to `C=C1C(=O)[C@]23[C@H](OC(=O)CCCc4ccc(N(CCCl)CCCl)cc4)[C@H]1CC[C@H]2[C@@]12CO[C@@]3(O)[C@@H](O)[C@@H]1C(C)(C)CCC2=O`, the IC50 came out at 2.25 µM in the assay on MCF7, 2.37 µM in the assay on K562, 3.95 µM in the assay with MGC-803 and 2.53 µM in [1].
Consider `N[C@@H](Cc1ccc(N(CCCl)CCCl)cc1)C(=O)O` [MELPHALAN], for which the IC50 amounted to 19.6 µM in the assay with MCF7, 33.4 µM in the assay with K562, 36.9 µM in the assay with MGC-803 and 24.8 µM in assay [1].
In the case of `O=C(O)CCCc1ccc(N(CCCl)CCCl)cc1` [CHLORAMBUCIL], the IC50 in the assay with MCF7 was determined as 80.5 µM; in [2], 49.3 µM; in the assay on K562, 60.1 µM; in the assay on MGC-803, 134 µM; in assay [5], 106 µM; in assay [1], 49.3 µM. The “Ratio IC50” value in the assay on Bel-7402 came to 2.14.
For `C=C1C(=O)[C@]23[C@H](OC(=O)CCCC(=O)N[C@@H](Cc4ccc(N(CCCl)CCCl)cc4)C(=O)OC)[C@H]1CC[C@H]2[C@@]12CO[C@@]3(O)[C@@H](O)[C@@H]1C(C)(C)CC[C@@H]2O`, the IC50 in the assay with MCF7 stood at 12.9 µM; in the assay on K562, 5.74 µM; with MGC-803, 6.92 µM; in [1], 7.91 µM.
`C=C1C(=O)[C@]23[C@H](OC(=O)CCC(=O)N[C@@H](Cc4ccc(N(CCCl)CCCl)cc4)C(=O)OC)[C@H]1CC[C@H]2[C@@]12CO[C@@]3(O)[C@@H](O)[C@@H]1C(C)(C)CCC2=O`: the IC50 turned out to be 2.88 µM in the assay on MCF7, 1.66 µM with K562, 3.39 µM with MGC-803 and 1.41 µM in assay [1].
The corresponding values for `C=C1C(=O)[C@]23[C@H](OC(=O)[C@H](Cc4ccc(N(CCCl)CCCl)cc4)NC=O)[C@H]1CC[C@H]2[C@@]12CO[C@@]3(O)[C@@H](O)[C@@H]1C(C)(C)CC[C@@H]2O` are 14.6 µM, 7.03 µM, 7.1 µM and 3.84 µM.
With `C=C1C(=O)[C@]23[C@H](OC(=O)CCC(=O)N[C@@H](Cc4ccc(N(CCCl)CCCl)cc4)C(=O)OC)[C@H]1CC[C@H]2[C@@]12CO[C@@]3(O)[C@@H](O)[C@@H]1C(C)(C)CC[C@@H]2OC(C)=O`, the IC50 with MCF7 turned out to be 3.63 µM; with K562 it was 1.73 µM; with MGC-803, 4.71 µM; in assay [1], 2.56 µM.
On to `C=C1C(=O)[C@]23[C@H](OC(=O)CCC(=O)N[C@@H](Cc4ccc(N(CCCl)CCCl)cc4)C(=O)OC)[C@H]1CC[C@H]2[C@@]12CO[C@@]3(O)[C@@H](O)[C@@H]1C(C)(C)CC[C@@H]2O`, for which the IC50 with MCF7 is 14.4 µM; in the assay with K562, 9.01 µM; with NCI-H460, 28.4 µM; in assay [3], 14.9 µM; in assay [4] it was over 100 µM; in the assay with MGC-803, 9.3 µM. In addition, the IC50 in the assay with SW-620 came to 14 µM; in assay [1] it was 8.35 µM.
Take `C=C1C(=O)[C@]23[C@H](OC(=O)c4ccc(N(CCCl)CCCl)cc4)[C@H]1CC[C@H]2[C@@]12CO[C@@]3(O)[C@@H](O)[C@@H]1C(C)(C)CCC2=O`: the IC50 in the assay on MCF7 amounted to 0.67 µM; in the assay with K562 it was 1.17 µM; in the assay on MGC-803, 1.6 µM; in assay [1], 0.9 µM.

Source of the values: ChEMBL document CHEMBL3352716 (ACS Med Chem Lett, 2014).
